The EternaBench riboswitch data

Tested on: MS2 coat protein
Assay: apparent Kd, MS2 coat protein; higher = weaker binding; RNA-MaP array; FMN 200 µM where present
Procedure, shortened: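 Green signal was scaled to red-channel RNA signal and control-cluster median Fmax, and the apparent Kd was taken as the median of filtered per-cluster binding-curve fits. The binding series used SNAP-549-labelled MS2 coat protein from 0.7 or 1.5 nM, doubling to 3 µM, on designs transcribed by stalled E. coli RNA polymerase on Illumina sequencing-chip clusters. Each series ran without and then with constant ligand in 100 mM Tris-HCl pH 7.5, 80 mM KCl, 4 mM MgCl2, BSA, DTT, yeast tRNA and Tween-20.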

[1] = designed as: ON switch for flavin mononucleotide, no ligand
[2] = ligand present: flavin mononucleotide, designed as: ON switch for flavin mononucleotide
[3] = designed as: OFF switch for flavin mononucleotide, no ligand
[4] = ligand present: flavin mononucleotide, designed as: OFF switch for flavin mononucleotide

Sequence	apparent Kd [1] [nM]	apparent Kd [2] [nM]	apparent Kd [3] [nM]	apparent Kd [4] [nM]
GAGAUUUUGUAAGGAUAUACUCUGUGAUGAAGAGUAGAAGGUACUUACAUGAGGAUCACCCAUGUUUAACGAGAUACUAAUCGU	57	23.3	–	–
CACCGUUACAGAGGAUAUCGUACAUGAGGAUCACCCAUGUAAUAAAUGAGAAUUUCGGAUGUAUGCGAGAAGGCUGGAAUCGGC	–	–	28.5	36.1
GGUCGUCACAUUAACAUGAGGAUCACCCAUGUCAAAUAACAUGAGGAUAUGCAUCCUAAUUGGAUGCAGAAGGCAUGGACGACC	6.72	5.39	–	–
ACAUGAGGAUCACCCAUGUAAAAUUAGGAUAUAUGACUGCACAUGAGGUUCACCCAUGUUCUACCGUAGAAGGGAUAAAUAAUU	71.1	75.6	–	–
ACAAAUGGAGGAUAUACAUGAGGAUCACCCAUGUAUAUCCUACAUAUGUGAUAAUCAUGUAGAAGGCCAUUUGA	–	–	12.3	11
ACGGCAAUCACAGGAUAUGGUUACAUGAGGAUCACCCAUGUCUAGGGUCUAAUUAGGUAUAACUACCAGAAGGGUGAAGGCCUA	–	–	97.1	80.1
GUUUCUAUAUGUUUUAUUUAACAGUCAGAAGGUGAUAAUACGACAUGAGGAUCACCCAUGUAAUUCAAGGAUAUGAUAUUAAUC	62.7	27.7	–	–
AGCCAAGCAGGAUAUGCACGUAAUAACAUGAGGAUCACCCAUGUGACCGAUUUAUAUUCUGCAGAAGGGCUUGGAU	–	–	29	118
UAUAGGCUAGGAUAUACAACACUUGGUUCGAAUGUUUGGAGACAUGAGGAUCACCCAUGUAGAAGGAGCAUUUC	–	–	64.8	190
UUUAUAUAGUAAGGAUAUGUAUUAUUUUUUACAACAGAAGGUACUGACAUGAGGAUCACCCAUGUUUUAGUGUGGGCAUGUAGU	–	–	296	364
GCUCGAUGAGCUGUCUACAUGAGGAUCACCCAUGUAGAUGGGCAGGAUAUUUACGUGCUUUAUGUAGAGAAGGGCCCAUCGAGC	–	28.8	–	–
GUUUCGGGAGGAUAUGCGUGGAUUAUUCUCGUAUGUUGUUUACAUGAGGAUCACCCAUGUAGAAGGUCUGGAGC	–	–	193	300
GGAAAACAUGAGGAUCACCCAUGUGAGGAUAUCGAUGUCCAAAAACAAGUGCGGGACUCGAGAAGGCACUUGGA	–	–	35	23.2
AAAAAGUCAGGAUAUCGGAAAAAAAAAAAAAAAAGGAGAAACGAGAAGGGACAUGAGGAUCACCCAUGUAAAAA	–	–	51	46.7
AAUAUGUUGCAGAAGGCUAUGUUGUGGUAGUACCUCAUGACAUGAGGAUCACCCAUGUUUGUGUUGGAGGAUAUGCAAUAUAUU	–	–	12.7	40.6
AAUUAACAUGAGGAUCACCCAUGUGAGGAUAUGGUAUUACUUGGACAGCUAUGAUCUACCAGAAGGCACAUAUA	–	–	28.7	49.4
GUUUUUUUUAGUUCAUACUAUAAGAUAGAAGGUGAAAUAUAGACAUGAGGAUCACCCAUGUAAUUCAAGGAUAUGUAGUUACUC	44.1	24.8	–	–
AUGAAAGUAACACAGGAUAUCGAGGAUACAACAUGAGGAUCACCCAUGUACAUACGAACGUAUAACGAGAAGGGUGGAUGAUCUUC	244	639	–	–
AUCGGUCCGUAGAAGGGUGACAUGAGGAUCACCCAUGUGCCGUGUGCAUUUAUGCAUCCACGGCCACAGGAUAUACGGAGUUGA	34.9	25.4	–	–
UCUAAGCGAAUCAAGAUGGAUAGAACAUGAGGAUCACCCAUGUAGGAUAUGCUACACAAAGUGUAGCAGAAGGACAAGCUUAGA	–	–	25.9	36.2
CAUGUCUGAGGAUAUCGUUUUUUGUACAUGAGGAUCACCCAUGUCCUAUUUUUUUUAUUUCGAGAAGGCAGUGUAU	–	–	47.7	37.7
GUCAGCUCGUGAGGAUAUACAUGUGCUGGAGACAGCAUUAUAUUUUUCACAUGAGGAUCACCCAUGUAGAAGGCACGAGCUGAU	–	–	16.5	27.4
CCGAAUAUGCAGGAUAUCUUAUCGGAAACGAUAAGAGAAGGGUAAACAUGAGGAUCACCCAUGUUCCUUAACGG	–	–	20.3	21
AGGAAGUAAGGAUAUGCUGCUCGUCACUUGCGUGAUGAGUAGCAGAAGGUACAUGAGGAUCACCCAUGUAAAGA	–	–	23.7	20.6

Sequence	apparent Kd [1] [nM]	apparent Kd [2] [nM]	apparent Kd [3] [nM]	apparent Kd [4] [nM]
AAAACACAUGAGGAUCACCCAUGUAUCUGGACCAUAGGAUAUCCGCGCCCACUAGGGUGUGGAGAAGGGUGAGCCC	204	245	–	–
UCAAGUAUGUAGGAUAUCGAUGUCCUCGGACAUCGAGAAGGACGUACAUGAGGAUCACCCAUGUAACUUGCAUG	–	–	63.8	84.9
UUAAAUCAUGUAGGAUAUGCAUGGCGAAGCUACGCAGAAGGACAUGAGGAUCACCCAUGUUCAAGCGUCUGAGUACAGAUGCAA	–	–	20.9	102
GUCAGCUCGUGAGGAUAUCCAACACUGCUUCGGCAGUGUAUUAAGAUCACAUGAGGAUCACCCAUGUAGAAGGCACGAGCUGAU	–	–	6.48	7.55
AAAUCCUACGAAGGAUAUACAAACAUGAGGAUCACCCAUGUGUGUUUCGUGUAACUGGAAUUCGGGUAGAAGGUCGUAGACAUA	–	–	33.2	20.8
CGAUCGUUGCAGAAGGUUAAAAUUUUAUCUACAUGUUUAACAUGAGGAUCACCCAUGUUUAUGAUGAAGGAUAUGCAAGGGUCG	–	–	6.76	6.18
UGGUUGUCAGGAUAUUGGGUUUUUAACUUUAGUUUUAUAUUCGAGAAGGGACAUGAGGAUCACCCAUGUUACGU	–	–	32.7	37.6
UGUCGGAGCAGAGGAUAUUACAUGAGGAUCACCCAUGUACGAACCAAUAGCUGGAAACAGCAAUGUAAGAAGGCUGCUCCGACA	–	–	11.3	79
GUGCACACUCGAGGAUAUCGGAGUUUUCUUCUUUGAGAAGGCGAUUCGUGCCGUGUUAUUUUGGACAUGAGGAUCACCCAUGUG	66	36.8	–	–
UGUUGUUCAGGAUAUGAUGUUUUAUACAUGAGGAUCACCCAUGUGGGUCCUGAUUUGGCGUCAGAAGGGAAUGUUG	–	–	108	222
CUUAUGUGAGGAUAUGGUGUUGGCCACAGGGAAAAGGUCCUCCAGAAGGCACAUGAGGAUCACCCAUGUAGUGA	–	–	165	56.3
UUCUUUGUUGUGAGGAUAUCGUAUUCUUUUUGUUACGAGAAGGCACAUGAGGAUCACCCAUGUUUCUUGAUGUU	–	–	16.9	45.8
UUAAUGUGAGGAUAUCAGGUGUGCUAGCGUACUGGUACAUCUGAGAAGGCACAUGAGGAUCACCCAUGUUUCUU	–	–	32.7	110
GGAGCGGAAGGAUAUGCUGCGGGAUUGAAUGGAAAGAAAAUACAUGAGGAUCACCCAUGUAGAAGGUCCGUGAA	–	–	18.2	54.2
UUGAGGUGCAAGAAGGAUCACAUGAGGAUCACCCAUGUGAUGUGAAGUCUCGAGAUUUUAUAUCGAUAGGAUAUUGCACCGAAC	5.13	5.33	–	–
GGACAUGGGAAACCACAUGGAGAUAAGGAUAUAUAGAUGACAUGAGGAUCACCCAUGUAUGGCGAAUAGAAGGUAUGAGUGUGA	153	16.2	–	–
GUGUACAGAGGAUAUACAUGAGCAUGGAAACAUGCAUCCUCACAUGAGGAUCACCCAUGUAGAAGGCUGUACAC	–	–	26.6	31.6
UGAGCAGAAGGAUAUGCGUAAUGGCCGUGAGGCCUAGAUCUACAUGAGGAUCACCCAUGUAGAAGGUCUGUUCU	–	–	15.3	15.2
AUGCUUCACACAGGAUAUACAUGAGGAUCACCCAUGUGUCCUACGUAGCUGACACGAGCUACGCGGUAGAAGGGUGUGAAGCAU	–	–	18.6	93.7
AGAUUACGAGGAUAUCGAUUUUAGUACAUGAGGAUCACCCAUGUUAUCCAGGUCUCGUUUCGAGAAGGCGUGAUUC	–	–	303	132
UUAUACGUUGAGGAUAUGCGAAUUAGUAUAGUUGCAGAAGGCGAUACAUGAGGAUCACCCAUGUUCAUGGGCAU	–	–	127	243
ACAUGUCGUGAGAAGGACGGCGUGCAUAGCGCCGUAGGAUAUCAAGACAUGAGGAUCACCCAUGUACGCGUGUCCCGCCGUGCU	–	–	38.7	303
UCCUUGUCCUGAGGAUAUCCGCGGUUCCCAAAAGGAGAAGGCAGGACAUGAGGAUCACCCAUGUACCCAGAAAACGUGCAGAAU	–	–	9.87	42.7
GCACGAGACUAAGGAUAUGGAGUGUCUACAUUAAACAUGAGGAUCACCCAUGUAGAGAGUAUGAUUCAGAAGGUAGAGACGUGC	53.6	25.2	–	–
